In ChEMBL document CHEMBL1649343, “Pulicatins A-E, neuroactive thiazoline metabolites from cone snail-associated bacteria” (J Nat Prod, 2010):
One block for each compound: values may come before it. The source made the active and inactive calls. The rule behind the calls is not given here.

Legend:
[1] = target: 5-hydroxytryptamine receptor 2B (Mus musculus) (UniProt Q02152); experiment: Increase of 5HT2B receptor-mediated KCL-induced intracellular calcium influx in mouse DRG neurons at 20 ug/ml; type: functional, cell-based
5-hydroxytryptamine receptor 2B (Mus musculus), sequence (Q02152 whole entry): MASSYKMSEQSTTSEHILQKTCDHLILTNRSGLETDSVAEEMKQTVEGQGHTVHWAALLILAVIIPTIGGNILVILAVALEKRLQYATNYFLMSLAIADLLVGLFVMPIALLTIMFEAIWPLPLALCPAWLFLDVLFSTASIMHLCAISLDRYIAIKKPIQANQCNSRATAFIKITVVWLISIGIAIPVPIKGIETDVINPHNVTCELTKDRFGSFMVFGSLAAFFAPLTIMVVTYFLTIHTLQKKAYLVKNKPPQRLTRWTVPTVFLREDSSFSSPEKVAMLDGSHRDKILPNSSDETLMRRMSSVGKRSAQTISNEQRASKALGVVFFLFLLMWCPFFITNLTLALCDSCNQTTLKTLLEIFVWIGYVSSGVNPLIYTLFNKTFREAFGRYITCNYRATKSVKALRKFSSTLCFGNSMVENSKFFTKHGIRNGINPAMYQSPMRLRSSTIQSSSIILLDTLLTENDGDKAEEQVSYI
Outline: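 Dorsal root ganglia cells from the cervical and lumbar regions of mice were loaded with Fura-2 AM and imaged individually by fluorescence microscopy at 20 to 25 °C. After baseline, cells were given 25 mM KCl and washed. After return to baseline, compound was applied at 20 µg/mL, then replaced with 25 mM KCl while intracellular Ca2+ was monitored.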

[2] = target: T1, 5-hydroxytryptamine receptor 1A (Homo sapiens) (UniProt P08908); experiment: Binding affinity to human 5HT1A receptor at 10 uM by radioligand displacement assay
T1 sequence (whole entry): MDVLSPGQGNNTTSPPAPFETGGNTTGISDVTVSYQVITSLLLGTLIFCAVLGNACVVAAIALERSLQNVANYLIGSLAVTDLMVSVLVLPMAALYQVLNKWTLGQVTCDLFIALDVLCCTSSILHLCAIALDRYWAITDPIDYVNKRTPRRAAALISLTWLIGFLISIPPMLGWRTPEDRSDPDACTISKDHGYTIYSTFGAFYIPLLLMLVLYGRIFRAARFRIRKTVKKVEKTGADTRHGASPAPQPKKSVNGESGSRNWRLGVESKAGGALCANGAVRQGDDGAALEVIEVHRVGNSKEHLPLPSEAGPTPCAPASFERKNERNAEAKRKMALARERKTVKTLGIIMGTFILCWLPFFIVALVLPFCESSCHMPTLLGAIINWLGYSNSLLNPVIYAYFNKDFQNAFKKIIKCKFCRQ
Outline: (§1)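 Primary screen run by the PDSP/NIMH across a 46-target panel. Each compound was tested at a final concentration of 10 µM by radioligand displacement, and initial hits were obtained from this screen.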

[3] = target: 5-hydroxytryptamine receptor 1B (Homo sapiens) (UniProt P28222); experiment: Binding affinity to human 5HT1B receptor at 10 uM by radioligand displacement assay; outline: as §1
5-hydroxytryptamine receptor 1B (Homo sapiens), sequence (P28222 whole entry): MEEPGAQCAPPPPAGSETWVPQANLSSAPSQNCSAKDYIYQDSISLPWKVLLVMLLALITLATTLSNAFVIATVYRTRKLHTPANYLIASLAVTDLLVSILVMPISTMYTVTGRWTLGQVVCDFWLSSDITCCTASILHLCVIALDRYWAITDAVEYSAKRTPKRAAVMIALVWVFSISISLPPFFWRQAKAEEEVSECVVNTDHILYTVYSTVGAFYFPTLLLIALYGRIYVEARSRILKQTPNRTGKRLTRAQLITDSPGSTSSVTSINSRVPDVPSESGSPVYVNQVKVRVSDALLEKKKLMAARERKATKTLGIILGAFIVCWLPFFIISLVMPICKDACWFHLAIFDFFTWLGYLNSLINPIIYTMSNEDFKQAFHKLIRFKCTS

[4] = target: 5-hydroxytryptamine receptor 1D (Homo sapiens) (UniProt P28221); experiment: Binding affinity to human 5HT1D receptor at 10 uM by radioligand displacement assay; outline: as §1
5-hydroxytryptamine receptor 1D (Homo sapiens), sequence (P28221 whole entry): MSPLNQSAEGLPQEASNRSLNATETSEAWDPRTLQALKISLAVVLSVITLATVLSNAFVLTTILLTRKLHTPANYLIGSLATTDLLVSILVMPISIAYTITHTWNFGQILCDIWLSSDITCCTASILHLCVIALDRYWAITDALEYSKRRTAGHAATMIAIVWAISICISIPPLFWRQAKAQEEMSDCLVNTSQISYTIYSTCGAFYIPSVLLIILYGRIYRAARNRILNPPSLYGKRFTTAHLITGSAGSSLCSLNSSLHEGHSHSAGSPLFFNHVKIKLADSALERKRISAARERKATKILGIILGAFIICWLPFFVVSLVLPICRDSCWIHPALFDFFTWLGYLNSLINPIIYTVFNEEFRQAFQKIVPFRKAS

[5] = target: 5-hydroxytryptamine receptor 1E (Homo sapiens) (UniProt P28566); experiment: Binding affinity to human 5HT1E receptor at 10 uM by radioligand displacement assay; outline: as §1
5-hydroxytryptamine receptor 1E (Homo sapiens), sequence (P28566 whole entry): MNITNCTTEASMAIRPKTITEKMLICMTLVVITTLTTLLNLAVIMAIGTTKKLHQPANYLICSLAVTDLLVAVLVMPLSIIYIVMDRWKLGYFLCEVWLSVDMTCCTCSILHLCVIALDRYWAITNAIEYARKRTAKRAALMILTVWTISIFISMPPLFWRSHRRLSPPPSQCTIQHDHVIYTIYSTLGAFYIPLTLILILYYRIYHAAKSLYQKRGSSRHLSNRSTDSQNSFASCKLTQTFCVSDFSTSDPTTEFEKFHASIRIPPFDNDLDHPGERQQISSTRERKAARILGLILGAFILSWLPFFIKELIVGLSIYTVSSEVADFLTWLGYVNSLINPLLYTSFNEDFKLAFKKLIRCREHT

[6] = target: 5-hydroxytryptamine receptor 2A (Homo sapiens) (UniProt P28223); experiment: Binding affinity to human 5HT2A receptor at 10 uM by radioligand displacement assay; outline: as §1
5-hydroxytryptamine receptor 2A (Homo sapiens), sequence (P28223 whole entry): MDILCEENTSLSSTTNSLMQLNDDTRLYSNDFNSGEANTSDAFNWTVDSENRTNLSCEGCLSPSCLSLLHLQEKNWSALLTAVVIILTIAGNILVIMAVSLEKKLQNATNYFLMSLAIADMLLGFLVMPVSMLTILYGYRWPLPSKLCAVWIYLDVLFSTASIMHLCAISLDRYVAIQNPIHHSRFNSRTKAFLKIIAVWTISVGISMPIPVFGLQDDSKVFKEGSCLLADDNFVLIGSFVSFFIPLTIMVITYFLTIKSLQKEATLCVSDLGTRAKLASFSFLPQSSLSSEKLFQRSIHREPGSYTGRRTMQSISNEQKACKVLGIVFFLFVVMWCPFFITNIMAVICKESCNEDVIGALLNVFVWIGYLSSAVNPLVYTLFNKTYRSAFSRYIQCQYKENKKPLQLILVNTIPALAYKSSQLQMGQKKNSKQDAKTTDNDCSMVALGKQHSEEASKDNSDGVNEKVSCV

[7] = target: T2, 5-hydroxytryptamine receptor 2C (Homo sapiens) (UniProt P28335); experiment: Binding affinity to human 5HT2C receptor at 10 uM by radioligand displacement assay; outline: as §1
T2 sequence (whole entry): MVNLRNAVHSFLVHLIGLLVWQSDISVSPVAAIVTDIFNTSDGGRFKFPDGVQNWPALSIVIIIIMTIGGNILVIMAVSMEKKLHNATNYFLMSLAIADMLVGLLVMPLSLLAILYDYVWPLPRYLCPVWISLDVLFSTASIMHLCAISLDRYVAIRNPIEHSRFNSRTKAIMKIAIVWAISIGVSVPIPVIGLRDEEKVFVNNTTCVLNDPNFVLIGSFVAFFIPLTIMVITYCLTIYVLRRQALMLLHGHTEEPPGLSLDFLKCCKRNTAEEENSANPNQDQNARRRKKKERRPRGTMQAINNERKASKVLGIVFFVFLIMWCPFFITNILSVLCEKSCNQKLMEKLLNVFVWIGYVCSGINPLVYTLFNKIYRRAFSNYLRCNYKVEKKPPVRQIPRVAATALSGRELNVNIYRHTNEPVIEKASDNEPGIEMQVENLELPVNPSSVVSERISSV

[8] = target: T3, 5-hydroxytryptamine receptor 3A (Homo sapiens) (UniProt P46098); experiment: Binding affinity to human 5HT3 receptor at 10 uM by radioligand displacement assay; outline: as §1
T3 sequence (whole entry): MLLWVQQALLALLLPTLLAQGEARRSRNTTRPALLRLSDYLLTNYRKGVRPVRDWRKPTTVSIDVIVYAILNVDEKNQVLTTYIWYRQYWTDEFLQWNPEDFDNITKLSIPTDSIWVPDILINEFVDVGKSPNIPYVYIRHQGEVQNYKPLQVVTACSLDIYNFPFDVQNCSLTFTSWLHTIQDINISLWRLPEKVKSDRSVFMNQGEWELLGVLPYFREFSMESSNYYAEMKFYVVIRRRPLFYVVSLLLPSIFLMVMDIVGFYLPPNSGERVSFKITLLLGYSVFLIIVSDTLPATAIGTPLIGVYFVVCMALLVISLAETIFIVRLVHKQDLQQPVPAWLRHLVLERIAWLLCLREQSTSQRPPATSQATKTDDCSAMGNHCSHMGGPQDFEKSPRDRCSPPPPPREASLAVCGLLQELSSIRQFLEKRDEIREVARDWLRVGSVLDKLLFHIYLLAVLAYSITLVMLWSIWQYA

[9] = target: 5-hydroxytryptamine receptor 4 (Homo sapiens) (UniProt Q13639); experiment: Binding affinity to human 5HT4 receptor at 10 uM by radioligand displacement assay; outline: as §1
5-hydroxytryptamine receptor 4 (Homo sapiens), sequence (Q13639 whole entry): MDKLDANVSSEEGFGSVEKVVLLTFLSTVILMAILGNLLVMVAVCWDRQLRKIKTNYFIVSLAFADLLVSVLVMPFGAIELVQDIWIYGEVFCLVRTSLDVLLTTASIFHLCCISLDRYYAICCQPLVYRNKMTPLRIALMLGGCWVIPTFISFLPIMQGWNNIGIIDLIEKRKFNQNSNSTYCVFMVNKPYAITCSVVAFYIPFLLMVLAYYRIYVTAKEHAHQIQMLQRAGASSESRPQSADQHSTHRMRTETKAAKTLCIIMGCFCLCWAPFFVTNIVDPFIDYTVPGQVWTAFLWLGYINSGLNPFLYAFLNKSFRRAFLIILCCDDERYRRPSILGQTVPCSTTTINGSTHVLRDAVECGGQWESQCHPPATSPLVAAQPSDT

[10] = target: 5-hydroxytryptamine receptor 5A (Homo sapiens) (UniProt P47898); experiment: Binding affinity to human 5HT5A receptor at 10 uM by radioligand displacement assay; outline: as §1
5-hydroxytryptamine receptor 5A (Homo sapiens), sequence (P47898 whole entry): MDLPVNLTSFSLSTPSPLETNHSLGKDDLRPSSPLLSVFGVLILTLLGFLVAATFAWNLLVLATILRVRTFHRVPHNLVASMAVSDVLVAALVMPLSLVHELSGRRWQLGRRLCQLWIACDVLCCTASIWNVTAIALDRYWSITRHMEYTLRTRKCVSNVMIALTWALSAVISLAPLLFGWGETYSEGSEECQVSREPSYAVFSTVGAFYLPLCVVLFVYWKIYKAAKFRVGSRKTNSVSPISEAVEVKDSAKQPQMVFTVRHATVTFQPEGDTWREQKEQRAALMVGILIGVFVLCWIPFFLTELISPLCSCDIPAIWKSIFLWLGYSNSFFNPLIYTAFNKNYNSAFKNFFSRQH

[11] = target: 5-hydroxytryptamine receptor 6 (Homo sapiens) (UniProt P50406); experiment: Binding affinity to human 5HT6 receptor at 10 uM by radioligand displacement assay; outline: as §1
5-hydroxytryptamine receptor 6 (Homo sapiens), sequence (P50406 whole entry): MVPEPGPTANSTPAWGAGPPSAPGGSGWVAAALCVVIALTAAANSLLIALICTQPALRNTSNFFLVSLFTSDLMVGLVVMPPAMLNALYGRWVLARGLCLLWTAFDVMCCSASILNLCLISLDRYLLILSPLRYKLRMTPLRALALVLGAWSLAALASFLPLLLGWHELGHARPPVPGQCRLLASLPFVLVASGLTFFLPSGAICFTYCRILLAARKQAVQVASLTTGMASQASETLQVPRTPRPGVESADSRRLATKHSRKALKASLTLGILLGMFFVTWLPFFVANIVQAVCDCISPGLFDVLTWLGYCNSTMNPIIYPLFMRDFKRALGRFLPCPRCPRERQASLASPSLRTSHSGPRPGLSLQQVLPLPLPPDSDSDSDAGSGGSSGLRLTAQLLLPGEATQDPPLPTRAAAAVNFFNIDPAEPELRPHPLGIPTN

[12] = target: 5-hydroxytryptamine receptor 7 (Homo sapiens) (UniProt P34969); experiment: Binding affinity to human 5HT7 receptor at 10 uM by radioligand displacement assay; outline: as §1
5-hydroxytryptamine receptor 7 (Homo sapiens), sequence (P34969 whole entry): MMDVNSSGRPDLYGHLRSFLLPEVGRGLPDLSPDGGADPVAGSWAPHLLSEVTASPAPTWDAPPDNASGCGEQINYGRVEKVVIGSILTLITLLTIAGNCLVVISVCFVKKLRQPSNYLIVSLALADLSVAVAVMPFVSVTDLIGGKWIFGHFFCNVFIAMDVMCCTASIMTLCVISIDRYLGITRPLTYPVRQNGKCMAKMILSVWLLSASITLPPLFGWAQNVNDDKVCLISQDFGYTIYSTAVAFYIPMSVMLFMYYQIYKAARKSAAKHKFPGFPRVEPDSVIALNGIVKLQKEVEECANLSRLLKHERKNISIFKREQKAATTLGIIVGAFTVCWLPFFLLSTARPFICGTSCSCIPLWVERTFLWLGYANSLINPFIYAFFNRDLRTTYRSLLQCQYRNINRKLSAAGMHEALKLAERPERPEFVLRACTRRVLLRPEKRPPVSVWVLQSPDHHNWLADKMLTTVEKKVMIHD

Homo sapiens [13] = organism: Homo sapiens; experiment: Selectivity ratio of Ki for human 5HT1A receptor to Ki for human 5HT2B receptor
Homo sapiens [14] = organism: Homo sapiens; experiment: Selectivity ratio of Ki for human 5HT1B receptor to Ki for human 5HT2B receptor
Homo sapiens [15] = organism: Homo sapiens; experiment: Selectivity ratio of Ki for human 5HT1D receptor to Ki for human 5HT2B receptor
Homo sapiens [16] = organism: Homo sapiens; experiment: Selectivity ratio of Ki for human 5HT1E receptor to Ki for human 5HT2B receptor
Homo sapiens [17] = organism: Homo sapiens; experiment: Selectivity ratio of Ki for human 5HT2A receptor to Ki for human 5HT2B receptor
Homo sapiens [18] = organism: Homo sapiens; experiment: Selectivity ratio of Ki for human 5HT2C receptor to Ki for human 5HT2B receptor
Homo sapiens [19] = organism: Homo sapiens; experiment: Selectivity ratio of Ki for human 5HT3 receptor to Ki for human 5HT2B receptor
Homo sapiens [20] = organism: Homo sapiens; experiment: Selectivity ratio of Ki for human 5HT4 receptor to Ki for human 5HT2B receptor
Homo sapiens [21] = organism: Homo sapiens; experiment: Selectivity ratio of Ki for human 5HT5A receptor to Ki for human 5HT2B receptor
Homo sapiens [22] = organism: Homo sapiens; experiment: Selectivity ratio of Ki for human 5HT6 receptor to Ki for human 5HT2B receptor
Homo sapiens [23] = organism: Homo sapiens; experiment: Selectivity ratio of Ki for human 5HT7 receptor to Ki for human 5HT2B receptor
[24] = target: Histamine H1 receptor (Homo sapiens) (UniProt P35367); experiment: Binding affinity to human histamine H1 receptor by radioligand displacement assay
Histamine H1 receptor (Homo sapiens), sequence (P35367 whole entry): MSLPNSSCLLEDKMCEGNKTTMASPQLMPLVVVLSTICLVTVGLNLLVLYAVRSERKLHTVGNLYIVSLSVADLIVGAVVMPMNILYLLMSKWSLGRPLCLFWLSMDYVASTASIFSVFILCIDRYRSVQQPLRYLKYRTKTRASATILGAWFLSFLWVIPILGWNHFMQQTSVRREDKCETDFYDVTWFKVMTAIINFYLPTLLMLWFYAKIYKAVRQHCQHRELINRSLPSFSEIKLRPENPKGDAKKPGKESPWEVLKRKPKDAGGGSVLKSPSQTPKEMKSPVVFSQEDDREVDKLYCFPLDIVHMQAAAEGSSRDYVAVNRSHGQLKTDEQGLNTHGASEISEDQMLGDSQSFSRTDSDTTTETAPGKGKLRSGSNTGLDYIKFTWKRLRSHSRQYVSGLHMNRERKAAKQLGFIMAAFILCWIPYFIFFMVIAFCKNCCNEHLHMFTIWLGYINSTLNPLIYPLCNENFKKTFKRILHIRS

[25] = target: Kappa-type opioid receptor (Homo sapiens) (UniProt P41145); experiment: Binding affinity to human kappa opioid receptor by radioligand displacement assay
Kappa-type opioid receptor (Homo sapiens), sequence (P41145 whole entry): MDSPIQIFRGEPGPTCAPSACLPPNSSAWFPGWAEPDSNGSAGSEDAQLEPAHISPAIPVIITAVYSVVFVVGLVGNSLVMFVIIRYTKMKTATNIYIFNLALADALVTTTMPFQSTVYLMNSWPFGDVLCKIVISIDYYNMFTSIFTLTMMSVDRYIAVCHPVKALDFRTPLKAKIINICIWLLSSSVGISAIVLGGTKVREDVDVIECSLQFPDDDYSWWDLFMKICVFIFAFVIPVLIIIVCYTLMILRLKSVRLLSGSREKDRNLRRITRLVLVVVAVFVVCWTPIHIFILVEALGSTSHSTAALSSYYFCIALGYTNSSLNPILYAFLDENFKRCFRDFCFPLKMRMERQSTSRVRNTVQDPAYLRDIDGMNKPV

Activity [1]: Active
SMILES: OC[C@@H]1CSC(c2ccccc2O)=N1

Activity [1]: inactive | Activity [2]: inactive | Activity [3]: inactive | Activity [4]: inactive | Activity [5]: inactive | Activity [6]: inactive | Activity [7]: inactive | Activity [8]: inactive | Activity [9]: inactive | Activity [10]: inactive | Activity [11]: inactive | Activity [12]: inactive | Ratio Ki (Homo sapiens [13]): 20 | Ratio Ki (Homo sapiens [14]): 20 | Ratio Ki (Homo sapiens [15]): 20 | Ratio Ki (Homo sapiens [16]): 20 | Ratio Ki (Homo sapiens [17]): 20 | Ratio Ki (Homo sapiens [18]): 20 | Ratio Ki (Homo sapiens [19]): 20 | Ratio Ki (Homo sapiens [20]): 20 | Ratio Ki (Homo sapiens [21]): 20 | Ratio Ki (Homo sapiens [22]): 20 | Ratio Ki (Homo sapiens [23]): 20
SMILES: C[C@@H]1SC(c2ccccc2O)=N[C@@H]1CO

Activity [1]: Active | Activity [24]: 678 nM | Activity [25]: 3.71 µM
SMILES: NC(=O)C1CSC(c2ccccc2O)=N1 (stereo not drawn)

Activity [24]: 517 nM
SMILES: NC(=O)c1csc(-c2ccccc2O)n1
